According to ChEMBL document CHEMBL2169760 (J Med Chem, 2012):
pKi: −log10 of the molar value. Blank lines part the entries; values can stand above or below the compound they belong to. The source made the active and inactive calls. The rule behind the calls is not given here.

Experiments:
[1] = molecular target: T1, Adenosine receptor A1 (Homo sapiens) (UniProt P30542); assay: Activity at human A1 adenosine receptor expressed in CHO cells assessed as inhibition of forskolin-stimulated cAMP production at 10 uM after 30 min; format: functional, cell-based
T1 sequence (whole entry): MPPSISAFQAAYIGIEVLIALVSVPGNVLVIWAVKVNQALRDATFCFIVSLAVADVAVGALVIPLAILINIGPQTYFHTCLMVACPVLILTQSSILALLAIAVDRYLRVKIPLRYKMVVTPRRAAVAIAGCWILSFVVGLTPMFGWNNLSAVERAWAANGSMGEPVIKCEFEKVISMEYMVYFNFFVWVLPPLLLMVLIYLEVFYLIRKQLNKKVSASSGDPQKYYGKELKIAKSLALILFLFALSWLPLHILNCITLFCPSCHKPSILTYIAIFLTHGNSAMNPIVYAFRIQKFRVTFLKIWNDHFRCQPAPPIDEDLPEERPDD

[2] = molecular target: T2, Adenosine receptor A2a (Homo sapiens, UniProt P29274); assay: Displacement of [3H]CGS21680 from human A2a adenosine receptor expressed in HEK293 cells at 10 uM after 60 min by Perkin Elmer Liquid Scintillation Analyzer; format: cell-based
T2 sequence (P29274 whole entry): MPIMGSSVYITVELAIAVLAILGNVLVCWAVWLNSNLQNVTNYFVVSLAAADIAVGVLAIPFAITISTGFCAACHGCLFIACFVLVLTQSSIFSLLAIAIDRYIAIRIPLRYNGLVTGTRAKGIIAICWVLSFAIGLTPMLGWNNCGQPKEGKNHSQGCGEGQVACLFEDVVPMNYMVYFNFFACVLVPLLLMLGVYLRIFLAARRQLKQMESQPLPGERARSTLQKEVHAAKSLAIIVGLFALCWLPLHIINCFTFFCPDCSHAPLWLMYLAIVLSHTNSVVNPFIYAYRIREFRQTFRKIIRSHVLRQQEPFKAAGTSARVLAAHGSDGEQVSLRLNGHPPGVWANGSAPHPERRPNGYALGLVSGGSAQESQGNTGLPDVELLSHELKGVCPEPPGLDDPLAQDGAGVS

[3] = molecular target: T3, Adenosine receptor A1 (Homo sapiens, UniProt P30542); assay: Displacement of [3H]R-PIA from human A1 adenosine receptor expressed in CHO cells after 60 min by Perkin Elmer Liquid Scintillation Analyzer; format: cell-based
T3 sequence (P30542 whole entry): T1 sequence (whole entry)

[4] = molecular target: T2, Adenosine receptor A2a; assay: Displacement of [3H]CGS21680 from human A2a adenosine receptor expressed in HEK293 cells after 60 min by Perkin Elmer Liquid Scintillation Analyzer; format: cell-based
[5] = molecular target: T4, Adenosine receptor A3 (Homo sapiens, UniProt P0DMS8); assay: Displacement of [125I]I-AB-MECA from human A3 adenosine receptor expressed in CHO cells after 60 min Packard Cobra 2 gamma-counter; format: cell-based
T4 sequence (P0DMS8 whole entry): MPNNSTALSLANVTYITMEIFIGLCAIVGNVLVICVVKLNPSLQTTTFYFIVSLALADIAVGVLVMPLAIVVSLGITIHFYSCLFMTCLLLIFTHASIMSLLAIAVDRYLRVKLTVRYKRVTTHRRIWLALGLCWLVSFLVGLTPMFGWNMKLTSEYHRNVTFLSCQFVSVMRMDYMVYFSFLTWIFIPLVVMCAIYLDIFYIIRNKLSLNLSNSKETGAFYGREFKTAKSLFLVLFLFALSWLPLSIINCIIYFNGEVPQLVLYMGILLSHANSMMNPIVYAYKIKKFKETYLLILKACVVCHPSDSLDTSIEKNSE

[6] = molecular target: T1, Adenosine receptor A1 (Homo sapiens); assay: Displacement of [3H]R-PIA from human A1 adenosine receptor expressed in CHO cells at 10 uM after 60 min by Perkin Elmer Liquid Scintillation Analyzer; format: cell-based
[7] = molecular target: Adenosine receptors; A1 & A3 (Homo sapiens) (UniProt P30542+P0DMS8); assay: Selectivity ratio of Ki for human A3 adenosine receptor to Ki for human A1 adenosine receptor
[8] = organism: Homo sapiens; assay: Selectivity ratio of Ki for human A2a adenosine receptor to Ki for human A1 adenosine receptor
[9] = test system: Mus musculus; assay: Anticonvulsant activity in CF-1 albino mouse assessed as protection against subcutaneous metrazol-induced seizures at 1 mg/kg, ip; format: functional, organism-based; design: dose 1 mg/kg
Procedure, shortened: (§1)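 Dosed i.p. at 0.01 ml/g from a DMSO stock diluted to 10% DMSO (v/v) final. Single doses tested in traditional MES or s.c. metrazol seizure tests at the time of peak effect. Scored qualitatively as number of animals protected from convulsions (groups of 4–8).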

[10] = test system: Mus musculus; assay: Anticonvulsant activity in ip dosed CF-1 albino mouse assessed as protection against 6 Hz psychomotor seizure after 1 hr by minimal clonic seizure test; format: functional; conditions: CF-1, ip
Procedure, shortened: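 Corneal 6 Hz stimulation (32 mA, 3 s, CC97) applied 1 h post-dose (time of peak effect). Absence of minimal clonic/automatistic behavior counted as protection.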

[11] = test system: Mus musculus; assay: Anticonvulsant activity in CF-1 albino mouse assessed as protection against subcutaneous metrazol-induced seizures at 3 mg/kg, ip; format: functional, organism-based; design: dose 3 mg/kg; procedure, shortened: as §1
[12] = test system: Mus musculus; assay: Anticonvulsant activity in CF-1 albino mouse assessed as protection against maximal electroshock-induced seizures at 3 mg/kg, ip by MES test; format: functional, organism-based; design: dose 3 mg/kg; procedure, shortened: as §1
[13] = test system: Mus musculus; assay: Anticonvulsant activity in CF-1 albino mouse assessed as protection against maximal electroshock-induced seizures at 1 mg/kg, ip by MES test; format: functional, organism-based; design: dose 1 mg/kg; procedure, shortened: as §1
[14] = test system: Mus musculus; assay: Anticonvulsant activity in CF-1 albino mouse assessed as protection against maximal electroshock-induced seizures at 2 mg/kg, ip by MES test; format: functional, organism-based; design: dose 2 mg/kg; procedure, shortened: as §1
[15] = test system: Mus musculus; assay: Toxicity in ip dosed CF-1 albino mouse assessed as behavioral changes after 4 hrs by rotarod test; format: organism-based; conditions: in vivo
[16] = test system: Mus musculus; assay: Toxicity in ip dosed CF-1 albino mouse assessed as behavioral changes by rotarod test; format: organism-based; conditions: in vivo
[17] = test system: Mus musculus; assay: Anticonvulsant activity in ip dosed CF-1 albino mouse administered as single dose after 1 hr by corneal kindled mouse test; format: functional, organism-based
Procedure, shortened: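 Mice corneally kindled twice daily (3 mA, 3 s, about 12 days, tetracaine/saline drop before each stimulation) and re-stimulated the day before testing. Single i.p. dose given (n = 4 or 8), then challenged with 3 mA for 3 s at 1 h post-injection. EC50 (±SE) determined.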

- inhibition [1]: 100%
SMILES: OC[C@H]1O[C@@H](n2cnc3c(NC4CCCC4)ncnc32)[C@H](O)[C@@H]1O

- inhibition [2]: 45%
- inhibition [1]: -9%
SMILES: O[C@@H]1[C@H](O)[C@@H]2C[C@@H]2[C@H]1n1cnc2c(NCC(C3CC3)C3CC3)nc(Cl)nc21

- pKi [3]: 6.31
- pKi [4]: 5.65
- pKi [5]: 6.74
SMILES: O[C@@H]1[C@H](O)[C@@H]2C[C@@H]2[C@H]1n1cnc2c(NC(C3CC3)C3CC3)nc(I)nc21

- inhibition [1]: 37.3%
SMILES: CC[C@@H](Nc1nc(Cl)nc2c1ncn2[C@H]1[C@H](O)[C@H](O)[C@@H]2C[C@@H]21)C1CC1

- inhibition [2]: 43%
- pKi [3]: 6.68
- pKi [5]: 7.15
SMILES: NNc1nc(NC(C2CC2)C2CC2)c2ncn([C@H]3[C@H](O)[C@H](O)[C@@H]4C[C@@H]43)c2n1

SMILES: O[C@@H]1[C@H](O)[C@@H]2C[C@@H]2[C@H]1n1cnc2c(N[C@@H](C3CCC3)C3CC3)nc(Cl)nc21
- inhibition [1]: 33.4%
- pKi [3]: 6.57
- pKi [4]: 5.26
- pKi [5]: 5.53

- inhibition [2]: 17%
- pKi [3]: 5.97
- pKi [5]: 6.19
SMILES: O=C(O)c1cnn(-c2nc(NC(C3CC3)C3CC3)c3ncn([C@H]4[C@H](O)[C@H](O)[C@@H]5C[C@@H]54)c3n2)c1

- inhibition [6]: 34%
SMILES: O[C@@H]1[C@H](O)[C@@H]2C[C@@H]2[C@H]1n1cnc2c(NC(C3CCCC3)C3CCCC3)nc(Cl)nc21

- pKi [3]: 6.14
- pKi [4]: 5.39
- pKi [5]: 6.31
SMILES: COC(=O)c1cnn(-c2nc(NC(C3CC3)C3CC3)c3ncn([C@H]4[C@H](O)[C@H](O)[C@@H]5C[C@@H]54)c3n2)c1

SMILES: O[C@@H]1[C@H](O)[C@@H]2C[C@@H]2[C@H]1n1cnc2c(N[C@@H](c3ccccc3)C3CC3)nc(Cl)nc21
- inhibition [2]: 46%
- inhibition [1]: -7.4%
- pKi [3]: 5.52
- pKi [5]: 6.10

SMILES: O[C@@H]1[C@H](O)[C@@H]2C[C@@H]2[C@H]1n1cnc2c(N[C@H](c3ccccc3)C3CC3)nc(Cl)nc21
- inhibition [2]: 36%
- inhibition [1]: -2.4%
- inhibition [6]: 50%
- pKi [5]: 5.66

SMILES: O[C@@H]1[C@H](O)[C@@H]2C[C@@H]2[C@H]1n1cnc2c(N[C@H](C3CCC3)C3CC3)nc(Cl)nc21
- inhibition [1]: 18.1%
- Ratio Ki [7]: 23
- pKi [3]: 6.92
- pKi [4]: 5.19
- pKi [5]: 5.55
- Ratio Ki [8]: 53

- inhibition [1]: 33.8%
SMILES: CC(C)[C@@H](Nc1nc(Cl)nc2c1ncn2[C@H]1[C@H](O)[C@H](O)[C@@H]2C[C@@H]21)C1CC1

SMILES: OC[C@H]1O[C@@H](n2cnc3c(NC4CCCC4)nc(Cl)nc32)[C@H](O)[C@@H]1O
- Activity [9]: inactive
- ED50 [10]: 0.12 mg/kg
- Activity [11]: inactive
- Activity [12]: inactive
- Activity [13]: inactive
- Activity [14]: inactive

- inhibition [1]: 20.8%
SMILES: CC(C)[C@H](Nc1nc(Cl)nc2c1ncn2[C@H]1[C@H](O)[C@H](O)[C@@H]2C[C@@H]21)C1CC1

- inhibition [1]: 24%
SMILES: O[C@@H]1[C@H](O)[C@@H]2C[C@@H]2[C@H]1n1cnc2c(N[C@@H](CC3CC3)C3CC3)nc(Cl)nc21

- inhibition [1]: 18.4%
SMILES: O[C@@H]1[C@H](O)[C@@H]2C[C@@H]2[C@H]1n1cnc2c(N[C@H](CC3CC3)C3CC3)nc(Cl)nc21

- inhibition [2]: 38%
- pKi [3]: 7.25
- pKi [5]: 7.77
SMILES: O[C@@H]1[C@H](O)[C@@H]2C[C@@H]2[C@H]1n1cnc2c(NC(C3CC3)C3CC3)ncnc21

- inhibition [1]: 57.9%
SMILES: CC[C@H](Nc1nc(Cl)nc2c1ncn2[C@H]1[C@H](O)[C@H](O)[C@@H]2C[C@@H]21)C1CC1

SMILES: NCCNC(=O)Cc1ccc(NC(=O)Cc2ccc(Nc3ncnc4c3ncn4[C@@H]3O[C@H](CO)[C@@H](O)[C@H]3O)cc2)cc1
- TD50 [15]: 0.14 mg/kg
- Activity [9]: inactive
- ED50 [10]: 0.03 mg/kg
- Activity [11]: inactive
- inhibition [1]: 94%
- pKi [5]: 7.91
- Activity [12]: inactive
- Activity [13]: inactive
- Activity [14]: inactive

SMILES: O[C@@H]1[C@H](O)[C@@H]2C[C@@H]2[C@H]1n1cnc2c(NC(C3CC3)C3CC3)nc(Cl)nc21
- Activity [9]: inactive
- ED50 [10]: 2.74 mg/kg
- TD50 [16]: > 30 mg/kg
- Activity [11]: inactive
- EC50 [17]: 1.79 mg/kg
- Activity [12]: inactive
- Activity [13]: inactive
- Activity [14]: inactive
